From PubChem BioAssay
Most compounds without a hit are left out; they make up all but 4% or so of the library.
ABHD5-PLIN5 inh – ABHD5-PLIN5 protein interaction inhibition | actives 0.78% (n = 360,000) | inhibition, % at 4 µM | Q00G26+Q8WTS1 | Split G. princeps luciferase complementation, luminescence, 4 h;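 active = inhibition above the mean inhibition across every tested compound plus 3 SD, cut at about 22% in these data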;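 also: 0% = DMSO only wells and the 100% control is not disclosed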
Target sequence (Q00G26 whole entry, looked up): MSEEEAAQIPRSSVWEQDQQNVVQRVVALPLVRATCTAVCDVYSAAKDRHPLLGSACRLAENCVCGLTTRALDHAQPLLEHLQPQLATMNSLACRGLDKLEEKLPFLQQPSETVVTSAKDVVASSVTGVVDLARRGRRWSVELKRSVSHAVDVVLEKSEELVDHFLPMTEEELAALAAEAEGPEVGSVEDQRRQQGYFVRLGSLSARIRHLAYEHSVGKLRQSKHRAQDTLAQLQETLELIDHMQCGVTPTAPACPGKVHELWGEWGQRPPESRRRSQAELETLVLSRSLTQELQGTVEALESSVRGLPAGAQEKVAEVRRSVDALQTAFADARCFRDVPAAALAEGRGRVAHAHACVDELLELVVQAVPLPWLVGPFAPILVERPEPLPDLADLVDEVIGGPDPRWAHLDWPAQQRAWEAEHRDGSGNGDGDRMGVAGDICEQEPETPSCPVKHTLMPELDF
Target sequence (Q8WTS1 whole entry, looked up): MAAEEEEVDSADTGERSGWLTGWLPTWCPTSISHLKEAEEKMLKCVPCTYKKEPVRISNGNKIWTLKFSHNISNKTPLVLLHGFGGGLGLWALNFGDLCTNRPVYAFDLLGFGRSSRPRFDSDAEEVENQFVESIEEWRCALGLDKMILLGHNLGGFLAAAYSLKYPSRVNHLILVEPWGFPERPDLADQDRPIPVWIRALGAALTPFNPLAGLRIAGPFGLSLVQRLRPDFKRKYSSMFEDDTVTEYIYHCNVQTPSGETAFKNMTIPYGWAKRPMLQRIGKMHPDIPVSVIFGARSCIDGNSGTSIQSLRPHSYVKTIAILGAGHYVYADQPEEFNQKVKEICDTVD
Mdm2-MdmX inh – human Mdm2/MdmX binding inhibition; AID 485346; actives 3% (n = 330,000); O15151+Q00987; SaOS-2 split-luciferase Mdm2/MdmX complementation, luminescence; inhibition, % at 8 µM;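 active = inhibition of at least 50% at 8 µM in the primary screen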
UPR CHOP act – apoptotic UPR (CHOP) activation; CHO-CHOP luciferase reporter, luminescence; percent of tunicamycin response over DMSO baseline; activation, % at 10 µM; actives 0.34% (n = 330,000);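 active = at 10 µM dose, activation of 40% or more, normalized to positive control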;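 also: 100% = tunicamycin at 10 µg/mL and 0% = DMSO alone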
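System: CHO-CHOP luciferase reporter cell line | Buffer or medium: F12 medium containing 10% fetal bovine serum | Doses: One dose, 10 µM in 0.5% DMSO | Times: 6 h compound exposure at 37 °C after overnight seeding | Signal: Luciferase luminescence | Read-out: % activation vs tunicamycin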
XBP1 UPR activ – activators of adaptive arm of unfolded protein response (XBP1). AID 463104. CHO-XBP1 luciferase reporter, IRE1-XBP1 UPR activation, luminescence; percent of tunicamycin response, DMSO as zero. actives 0.33% (n = 330,000). activation, % at 20 µM;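 active = versus positive control, 20 µM dose yields 30% or more activation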;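 also: 100% = tunicamycin at 10 µg/mL and 0% = DMSO only wells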
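Assay system: IRE1-XBP1 luciferase reporter CHO line. Input: 1000 cells/well. Buffer or medium: F12 with 10% serum. Doses: 20 µM, 1% DMSO. Times: overnight seeding at 37 °C, 6 h compound treatment at 37 °C. Technique: Steady-Glo luciferase glow luminescence, 10 min after reagent addition.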
Granule exo inh – lytic granule exocytosis inhibition; actives 0.66% (n = 360,000); AID 651702; TALL-104 LAMP-1 surface exposure, flow cytometry; cells stimulated with thapsigargin and PMA; inhibition, % at 10 µM;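 active = inhibition above about 55%, limit read from the data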
Mdm2 MdmX conf – human Mdm2/MdmX binding inhibition, confirmed. shares compounds with Mdm2-MdmX inh. luminescent assay. inhibition, % at 8 µM. actives 55% (n = 10,000). AID 489028; in the data active = inhibition above about 40%
Full FLuc ctr – counter-screen for Mdm2/MdmX inhibitors: full-length luciferase; actives 77% (n = 6,200); shares compounds with Mdm2-MdmX inh; SaOS-2 full-length luciferase counterscreen, luminescence; inhibition, % at 8 µM;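 active = mean inhibition at 8 µM reaching about 37%, which flags the compound as non-specific, limit read from the data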;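 also: p53-null SaOS-2 cells with luciferase driven by a doxycycline-inducible promoter; compound on cells about two nights before reading with doxycycline added after day one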
* = called active by the depositor.

For CCOC(=O)C1=CCN(S(=O)(=O)c2ccccc2Br)C1c1ccc(Br)cc1 (stereo not given) the results were ABHD5-PLIN5 inh -1 and Granule exo inh -1.
CCCC(=O)OC(C(=O)Nc1cc(C(F)(F)F)ccc1Cl)c1ccccc1 (stereo not given) was read as ABHD5-PLIN5 inh 0, Mdm2-MdmX inh -3, UPR CHOP act 2, XBP1 UPR activ -1 and Granule exo inh -2.
Screening CCCc1nc(SCC(=O)N2CCC(Cc3ccccc3)CC2)c2c(=O)n(C)c(=O)n(C)c2n1 returned ABHD5-PLIN5 inh -6, Mdm2-MdmX inh 60*, UPR CHOP act 1, XBP1 UPR activ -4, Granule exo inh -2, Mdm2 MdmX conf 42* and Full FLuc ctr 79*.
Oc1ccc(Br)cc1-c1ccnn1-c1ccccc1 was read as ABHD5-PLIN5 inh -2, Mdm2-MdmX inh 64*, UPR CHOP act 0, XBP1 UPR activ -5, Granule exo inh 11, Mdm2 MdmX conf 57* and Full FLuc ctr 50*.
Screening COc1cc2c(cc1Cl)/C(=C\CCN(C)C)c1ccccc1S2 returned ABHD5-PLIN5 inh 21, Mdm2-MdmX inh 47, UPR CHOP act 0, XBP1 UPR activ 1 and Granule exo inh -6.
`O=C(CSc1ccc2c(c1)OCCO2)Nc1ccc(Br)cn1` gave ABHD5-PLIN5 inh -14, Mdm2-MdmX inh 64*, UPR CHOP act 2, XBP1 UPR activ -2, Granule exo inh -2 and Mdm2 MdmX conf 19.
`C=CCNc1nc(-c2ccccn2)nnc1-c1ccccc1` gave ABHD5-PLIN5 inh 2, Mdm2-MdmX inh 55*, UPR CHOP act -3, XBP1 UPR activ 3, Granule exo inh 5, Mdm2 MdmX conf 60* and Full FLuc ctr 41*.
Screening CC(=O)Nc1ccc(C(=O)N/N=C(\C)CC(=O)Nc2ccc(OCc3ccccc3)cc2)cc1 returned ABHD5-PLIN5 inh 3, Mdm2-MdmX inh 4, UPR CHOP act 2, XBP1 UPR activ 1 and Granule exo inh 2.
Screening CCC(=O)Nc1nc(C)c(-c2csc(Nc3cccc(O)c3)n2)s1 returned ABHD5-PLIN5 inh -9, Mdm2-MdmX inh 73*, UPR CHOP act 2, XBP1 UPR activ -9, Granule exo inh 12 and Mdm2 MdmX conf 33.
`Cc1sc2ncnc(NCc3ccco3)c2c1C` gave ABHD5-PLIN5 inh 11, Mdm2-MdmX inh 39, UPR CHOP act -1, XBP1 UPR activ 2 and Granule exo inh 1.
For COc1ccc(CCNCc2ccc(-c3ccccc3)cc2)cc1OC the results were ABHD5-PLIN5 inh 0 and Granule exo inh 34.
Screening O=c1c2ccccc2oc2ccc(C#CC3(O)CCCCC3)cc12 returned ABHD5-PLIN5 inh -7, Mdm2-MdmX inh 59*, UPR CHOP act -3, XBP1 UPR activ -3, Granule exo inh -1, Mdm2 MdmX conf 51* and Full FLuc ctr 173*.
For COc1ccc(CCNC(=O)c2cc(S(=O)(=O)N3CCCCC3)ccc2Cl)cc1 the results were ABHD5-PLIN5 inh -8, Mdm2-MdmX inh -3, UPR CHOP act -2, XBP1 UPR activ -4 and Granule exo inh -2.
Screening COc1cc(/C=C/[N+](=O)[O-])ccc1OCc1cccc(C(=O)O)c1 returned Mdm2-MdmX inh 55*, UPR CHOP act -8, XBP1 UPR activ -9, Mdm2 MdmX conf 47* and Full FLuc ctr 35.
Screening CCOC(=O)c1c(C)oc2c1c(CN1CCN(C(=O)OCC)CC1)c(O)c1ccccc12 returned ABHD5-PLIN5 inh -20, Mdm2-MdmX inh -155, UPR CHOP act 3, XBP1 UPR activ 2 and Granule exo inh 6.
For COc1ccccc1NC(=O)c1oc2ccccc2c1NC(=O)c1cc(OC)c(OC)c(OC)c1 the results were ABHD5-PLIN5 inh 7, Mdm2-MdmX inh 70*, UPR CHOP act 0, XBP1 UPR activ 23, Granule exo inh 6, Mdm2 MdmX conf 62* and Full FLuc ctr 54*.
